≈ marks a conversion by molar mass, not a printed value. Calls of active or inactive are those of the source. The rule behind the calls is not given here.
Assays:
[1] = test system: Klebsiella pneumoniae; assay: Antimicrobial activity against Klebsiella pneumoniae 52145; format: functional
[2] = test system: Klebsiella pneumoniae; assay: Antimicrobial activity against Klebsiella pneumoniae 52145 at 100 ug/disk by disk diffusion method; format: functional, organism-based
Method in brief: (§1)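 Disk diffusion with SDS at 100 µg per disk.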

[3] = test system: Klebsiella pneumoniae; assay: Antimicrobial activity against Klebsiella pneumoniae 52OmpA2 at 100 ug/disk by disk diffusion method; format: functional, organism-based; method in brief: as §1
[4] = test system: Klebsiella pneumoniae; assay: Antimicrobial activity against Klebsiella pneumoniae 52OmpA2 at 80 ug/disk by disk diffusion method; format: functional; conditions: 52OmpA2, read-out: IZ
Method in brief: (§2)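 Disk diffusion with novobiocin at 80 µg per disk. The diffusion halo was measured in cm and reported as mean ± error, with groups compared by P value.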

[5] = test system: Klebsiella pneumoniae; assay: Antimicrobial activity against Klebsiella pneumoniae 52OmpA2Com; format: functional
[6] = test system: Klebsiella pneumoniae; assay: Antimicrobial activity against Klebsiella pneumoniae 52OmpA2 assessed as decrease in bacterial survival after 1 hr; format: functional, organism-based
Method in brief: (§3)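 Bacterial survival assay: cells were exposed to polymyxin B or protamine for 1 h, or to HNP-1 at a fixed 20 µg/ml for 3 h, and surviving bacteria were then counted. Polymyxin B curves are the mean ± SD of six samples from three independently grown batches. HNP-1 data are the mean ± SD of three experiments, each run in duplicate. Strains were compared by two-tailed t test.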

[7] = test system: Klebsiella pneumoniae; assay: Antimicrobial activity against Klebsiella pneumoniae 52145 assessed as decrease in bacterial survival after 1 hr; format: functional, organism-based; method in brief: as §3
[8] = test system: Klebsiella pneumoniae; assay: Antimicrobial activity against Klebsiella pneumoniae 52OmpA2Com assessed as decrease in bacterial survival after 1 hr; format: functional, organism-based; method in brief: as §3
[9] = test system: Klebsiella pneumoniae; assay: Antimicrobial activity against wcaK2-deficient Klebsiella pneumoniae 52OmpA2 assessed as decrease in bacterial survival; format: functional, organism-based; method in brief: as §3
[10] = test system: Klebsiella pneumoniae; assay: Antimicrobial activity against wcaK2-deficient Klebsiella pneumoniae 52145 assessed as decrease in bacterial survival; format: functional, organism-based; method in brief: as §3
[11] = test system: Klebsiella pneumoniae; assay: Antimicrobial activity against Klebsiella pneumoniae 52145 by Etest; format: functional, organism-based
[12] = test system: Klebsiella pneumoniae; assay: Antimicrobial activity against Klebsiella pneumoniae 52OmpA2Com by Etest; format: functional, organism-based
[13] = test system: Klebsiella pneumoniae; assay: Antimicrobial activity against Klebsiella pneumoniae 52OmpA2 by Etest; format: functional, organism-based
[14] = test system: Klebsiella pneumoniae; assay: Antimicrobial activity against Klebsiella pneumoniae 52145 at 80 ug/disk by disk diffusion method; format: functional, organism-based; method in brief: as §2
[15] = test system: Klebsiella pneumoniae; assay: Antimicrobial activity against Klebsiella pneumoniae 52145 assessed as induction of bacterial wall damage by propidium iodide staining-based fluorescence spectroscopy; format: functional, organism-based
[16] = test system: Klebsiella pneumoniae; assay: Antimicrobial activity against Klebsiella pneumoniae 52OmpA2 assessed as induction of bacterial wall damage by propidium iodide staining-based fluorescence spectroscopy; format: functional, organism-based
[17] = test system: Klebsiella pneumoniae; assay: Binding affinity to Klebsiella pneumoniae 52145 outer membrane assessed as amount of peptide bound at 16 ug/ml after 30 mins
Method in brief: (§4)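 Bacteria were incubated with the peptide for 30 min, and the amount of peptide bound was then determined, expressed in µg/ml. Strains were compared by two-tailed t test.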

[18] = test system: Klebsiella pneumoniae; assay: Binding affinity to Klebsiella pneumoniae 52OmpA2 outer membrane assessed as amount of peptide bound at 16 ug/ml after 30 mins; method in brief: as §4
[19] = test system: Klebsiella pneumoniae; assay: Binding affinity to wcaK2-deficient Klebsiella pneumoniae 52145 lipopolysaccharide assessed as amount of peptide bound at 16 ug/ml after 30 mins
Method in brief: (§5)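 LPS was purified from capsule (CPS) mutants to avoid copurifying capsule. LPS at 50 µg/ml was incubated with polymyxin B at 16 µg/ml for 30 min, and the bound peptide was measured in µg/ml.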

[20] = test system: Klebsiella pneumoniae; assay: Binding affinity to wcaK2-deficient Klebsiella pneumoniae 52OmpA2 lipopolysaccharide assessed as amount of peptide bound at 16 ug/ml after 30 mins; method in brief: as §5
[21] = test system: Klebsiella pneumoniae; assay: Antimicrobial activity against Klebsiella pneumoniae 52OmpAK36 harboring OmpA K36 mutant gene assessed as decrease in bacterial survival after 1 hr by coomassie blue staining; format: functional, organism-based
[22] = test system: Klebsiella pneumoniae; assay: Antimicrobial activity against Klebsiella pneumoniae 52145 assessed as decrease in bacterial survival at 1 ug/ml pre-exposed for 1 hr during growth phase; format: functional, organism-based
Method in brief: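 Cells were pretreated during growth with polymyxin B (final 1 µg/ml, 1 h), washed, and then tested for polymyxin B susceptibility by the same survival assay, alongside untreated cells. Values are the mean ± SD of six samples from three independently grown batches. Pretreated and untreated cells were compared by two-tailed t test.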

## CC1(C)S[C@@H]2[C@H](NC(=O)[C@H](N)c3ccc(O)cc3)C(=O)N2[C@H]1C(=O)O [AMOXICILLIN]
[1]
  MIC: 2 µg/mL (≈ 5.47 µM)

## CO/N=C(\C(=O)N[C@@H]1C(=O)N2C(C(=O)O)=C(COC(C)=O)CS[C@H]12)c1csc(N)n1 [CEFOTAXIME]
[1]
  MIC: 0.05 µg/mL (≈ 0.11 µM)

## O=C(O)c1cn(C2CC2)c2cc(N3CCNCC3)c(F)cc2c1=O [CIPROFLOXACIN]
[1]
  MIC: 0.05 µg/mL (≈ 0.151 µM)

## C[C@@H](O)[C@H]1C(=O)N2C(C(=O)O)=C(SCCNC=N)C[C@H]12 [IMIPENEM ANHYDROUS]
[1]
  MIC: 0.05 µg/mL (≈ 0.167 µM)

## CO[C@@H]1[C@@H](OC(N)=O)[C@@H](O)[C@H](Oc2ccc3c(O)c(NC(=O)c4ccc(O)c(CC=C(C)C)c4)c(=O)oc3c2C)OC1(C)C [NOVOBIOCIN]
[2]
  Activity: inactive
[3]
  Activity: inactive
[4]
  zone of inhibition at 80 µg/disc: 8.5 mm

## GENTAMICIN
[1]
  MIC: 0.15 µg/mL
[5]
  MIC: 0.15 µg/mL

## POLYMYXIN B
[6]
  inhibition: Active
[7]
  Activity: inactive
[8]
  Activity: Active
[9]
  inhibition: Active
[10]
  inhibition: Active
[11]
  MIC: 0.75 µg/mL
[12]
  MIC: 0.75 µg/mL
[13]
  MIC: 0.31 µg/mL
[14]
  inhibition zone (IZ): 9 mm
[15]
  Activity: inactive
[16]
  Activity: inactive
[17]
  Activity: 7.4 µg/mL
[18]
  Activity: 8.1 µg/mL
[19]
  Activity: 4.8 µg/mL
[20]
  Activity: 4.4 µg/mL
[21]
  inhibition: inactive
[22]
  Activity: inactive
